Assay results from PMC6307981 (Journal of Pharmaceutical Sciences, 2019).

What was measured:
[1] = Equilibrium solubility of the crystalline compounds; assay type: physicochemical; settings: 37°C, >24 h, mean ± s.d., n = 3, LLOQ 1 μg/mL
In short: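 Excess crystalline solid (2-3 mg per 1 mL) in water held at 37°C for >24 h. Supernatant cleared by centrifugation at 30,279 × g for ≥20 min, then quantified by HPLC-UV: isocratic C18 column at 50°C, acetonitrile/water 80:20 or 70:30 depending on compound, 1 mL/min, detection at 280 nm, calibration against acetonitrile standards.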

[2] = Metabolic stability in human liver microsomes; assay type: in vitro ADME
In short: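 Incubated with 0.5 mg/mL human liver microsomes at 1 μM compound in 100 mM KPO4, pH 7.4, started with 1 mM NADPH. Aliquots at 0, 5, 10, 20, 40 and 60 min quenched in cold acetonitrile. Parent remaining measured by LC-MS/MS.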

[3] = assay type: in vivo, rats (male; Sprague-Dawley); settings: rat
In short: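 Male Sprague-Dawley rats, lightly isoflurane-anaesthetised, got 250 μL dosing solution intratracheally by catheter to the tracheal bifurcation at 0.067, 0.12 or 0.28 mg/kg. Plasma, lung and, in one study, BAL sampled to 24 or 48 h and assayed by LC-MS. Four-compartment model with central lung fixed at 2 g and BAL plus lung summed. M3 used for <LLOQ data; VPC; apparent parameters scaled to 0.3 kg.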

[4] = from human liver microsomes data
[5] = intratracheal, apparent parameter of final model, scaled to 0.3 kg
[6] = intratracheal, final model, scaled to 0.3 kg

With `CCCCCCCCCc1nc2cc(Cl)ccc2c(=O)n1N` [SEN001, 3-amino-7-chloro-2-nonylquinazolin-4(3H)-one] the Solubility in water [1] was “<LLOQ”, the “CLH (hepatic clearance)” value [2, 4] was 747.9 mL/min and the “EH (hepatic extraction ratio)” value [2, 4] was 0.50. The “CLint (intrinsic clearance)” value ([2]; human liver microsomes, 1 μM compound) was 1491.7 mL/min, the half-life at 1 μM ([2]; human, liver microsomes, pH 7.4) was 54.4 min and the “Time of distribution equilibrium (lung, BAL, plasma)” value ([3]; intratracheal 0.067 mg/kg) was 2 h. The “CLC, clearance central” value [3, 5] was 0.0745 L/h, the “CLLP, clearance lung to plasma” value [3, 5] was 0.0175 L/h and the “VC, volume of distribution central” value [3, 5] was 0.0855 L. The “FBAL, fraction in BAL” value ([3]; intratracheal, final model (Table 5)) was 0.980%, the “QL, intercompartmental clearance lung” value [3, 6] was 0.00596 L/h and the “VLP, volume of distribution deep lung” value [3, 6] was 0.0582 L.
